The test system of series [1] is RAW264.7. Briefly: Inhibition of LPS/IFN-gamma-induced PGE2 production in mouse RAW264.7 cells at 25 uM after 17 to 20 hrs by enzyme immunoassay relative to control. Type of series: functional. The procedure, abridged: (§1)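 Cells (5 × 10⁵/well) attached 24 h, then stimulated with recombinant IFN-γ 100 U/mL and LPS 2 µg/mL with or without compound (DMSO vehicle, 0.1% final), 17–20 h at 37 °C, 5% CO₂. U937 were first differentiated with 200 nM PMA for 24 h, then serum-free overnight. Supernatant PGE₂ quantified against standard curves; dose-response 0.78–50 µM, means ± SD of three samples.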

For series [2], the system named is U-937. Briefly: Inhibition of LPS/IFN-gamma-induced PGE2 production in PMA-treated human U937 cells at 25 uM after 17 to 20 hrs by enzyme immunoassay relative to control. Format: functional. In outline:
as §1

A short description of series [3]: Cytotoxicity against PMA-treated human U937 cells assessed as cell viability at 25 uM by MTT assay relative to control. Format: cell-based, U-937. As to conditions: read-out: Activity. In outline: (§2)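 After 17–20 h stimulation with 100 U/mL IFN-γ plus 2 µg/mL LPS (±compound, DMSO final 0.1%) at 37 °C, 5% CO₂, supernatant removed; MTT (5 mg/mL stock, 20 µL) added, 4 h at 37 °C; formazan dissolved in DMSO, absorbance at 570 nm. U937 were PMA-differentiated (200 nM, 24 h), then serum-free overnight; RAW264.7 grown in DMEM/10% FBS.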

Series [4] in a line: Cytotoxicity against mouse RAW264.7 cells assessed as cell viability at 25 uM by MTT assay relative to control. Format: cell-based. To be noted: read-out: Activity. In outline:
as §2

In series [5] the test system is RAW264.7. Briefly: Inhibition of LPS/IFN-gamma-induced nitric oxide production in mouse RAW264.7 cells at 25 uM relative to control. Format: functional.
Series [6] concerns the target T1, Prostaglandin G/H synthase 1 (Ovis aries) (UniProt P05979).
T1 sequence (whole entry): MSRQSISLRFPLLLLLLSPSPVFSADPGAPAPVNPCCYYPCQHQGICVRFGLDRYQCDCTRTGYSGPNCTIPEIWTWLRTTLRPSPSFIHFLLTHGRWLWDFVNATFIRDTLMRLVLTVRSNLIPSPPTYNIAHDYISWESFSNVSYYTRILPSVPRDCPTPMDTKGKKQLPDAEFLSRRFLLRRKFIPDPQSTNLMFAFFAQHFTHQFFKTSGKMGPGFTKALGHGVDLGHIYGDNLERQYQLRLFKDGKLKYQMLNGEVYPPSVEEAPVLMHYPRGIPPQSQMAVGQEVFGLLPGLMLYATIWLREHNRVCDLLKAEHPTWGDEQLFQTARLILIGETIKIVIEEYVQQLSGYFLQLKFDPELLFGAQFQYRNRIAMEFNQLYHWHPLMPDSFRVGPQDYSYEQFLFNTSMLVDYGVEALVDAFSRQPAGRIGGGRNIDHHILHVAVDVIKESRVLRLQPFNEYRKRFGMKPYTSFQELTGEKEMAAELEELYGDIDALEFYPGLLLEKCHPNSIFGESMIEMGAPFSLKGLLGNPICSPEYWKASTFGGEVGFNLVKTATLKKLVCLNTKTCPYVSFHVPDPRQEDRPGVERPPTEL
Briefly: Inhibition of ovine COX1 at 25 uM by ELISA relative to control. The procedure, abridged:
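COX-1 (ovine) inhibition measured with a commercial ovine/human COX inhibitor screening ELISA kit per manufacturer's protocol; prostaglandin concentrations read on a microplate reader and calculated from standard curves.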

The test system of series [7] is U-937. Briefly: Inhibition of LPS/IFN-gamma-induced PGE2 production in PMA-treated human U937 cells after 17 to 20 hrs by enzyme immunoassay. Type of series: functional, cell-based. The procedure, abridged:
as §1

Series [8] relates to RAW264.7. Briefly: Inhibition of LPS/IFN-gamma-induced PGE2 production in mouse RAW264.7 cells after 17 to 20 hrs by enzyme immunoassay. Format: functional, cell-based. The procedure, abridged:
as §1

The nature of series [9]: Cytotoxicity against PMA-treated human U937 cells assessed as cell viability at 5 uM by MTT assay relative to control.
The nature of series [10]: Cytotoxicity against mouse RAW264.7 cells assessed as cell viability at 5 uM by MTT assay relative to control.
The test system of series [11] is U-937. The experiment in a line: Inhibition of LPS/IFN-gamma-induced PGE2 production in PMA-treated human U937 cells at 5 uM after 17 to 20 hrs by enzyme immunoassay relative to control. To be noted: U-937, read-out: INH.
Series [12] concerns RAW264.7. Briefly: Inhibition of LPS/IFN-gamma-induced PGE2 production in mouse RAW264.7 cells at 5 uM after 17 to 20 hrs by enzyme immunoassay relative to control. As to conditions: RAW264.7, read-out: INH.
Series [13] can be described thus: Inhibition of COX in CD1 mouse epidermal cytosolic fractions using [14C]arachidonic acid as substrate assessed as PGE2, PGF2alpha, and PGD2 formation by TLC/liquid scintillation spectrometry method.
Series [14] in a line: Inhibition of COX in CD1 mouse epidermal microsomes using [14C]arachidonic acid as substrate assessed as PGE2, PGF2alpha, and PGD2 formation by TLC/liquid scintillation spectrometry method. On the set-up: species or system Skin epidermis.

The source made the active and inactive calls. The calls are words filed in the database; no cut-off is given here.

Our source for the inhibition, viability and IC50 values is ChEMBL document CHEMBL3792362 (Bioorg Med Chem Lett, 2016).

In the case of `CCN(CC)c1ccc(/C=C2\CCC/C(=C\c3ccc(-c4ccc(F)cc4)cc3)C2=O)cc1`, the inhibition at 25 µM was 65% in series [1] and 72% in series [2]. The viability at 25 µM in series [3] was found to be 100%; in series [4], 94%. Moreover, in [5], the inhibition entry is “inactive”.
As to `COc1cccc(/C=C2\CCC/C(=C\c3ccc(-c4ccc(F)cc4)cc3)C2=O)c1OC`, the inhibition at 25 µM is 51% in [1] and 68% in [2]. The viability at 25 µM in [3] came to 98%; in [4], 90%. Besides, in [5], the inhibition entry is “inactive”.
Regarding `COc1cc(/C=C2\CCC/C(=C\c3ccc(O)cc3)C2=O)ccc1O`, the inhibition at 25 µM worked out at 96% in series [1], 88% in [2] and 100% in series [5]. Further, the inhibition result in series [6] was “inactive”. Moreover, the IC50 in [7] was 0.92 µM; in series [8], 1.9 µM. The viability at 25 µM was 100% in series [3] and below 50% in series [4].
`CCN(CC)c1ccc(/C=C2\CCC/C(=C\c3ccc(O)c(OC)c3)C2=O)cc1`: the figures for the inhibition at 25 µM in series [1], in series [2] and in series [5] were 95%, 85% and 100%, respectively. Also, the viability at 25 µM was 100% in [3] and below 50% in series [4].
Turning to `COc1cccc(/C=C2\CCC/C(=C\c3ccc(Cl)c(Cl)c3)C2=O)c1OC`, the figures for the inhibition at 25 µM in series [1], in series [2] and in series [5] were 73%, 58% and 90%, respectively. For the same compound, the viability at 25 µM was 100% in series [3] and 77% in [4].
Regarding `Cc1ccc(/C=C2\CCC/C(=C\c3cccc4ccccc34)C2=O)cc1`, the results for the inhibition at 25 µM in series [1] and in [2] were 74% and 66%, respectively. The viability at 25 µM in [3] is 94%; in series [4], 100%. In addition, in [5], the inhibition entry was “inactive”.
Consider `COc1ccc(/C=C2\CCC/C(=C\c3ccc(O)c(OC)c3)C2=O)cc1`, for which the inhibition at 25 µM in series [1] was 96%; in series [2], 86%; in series [5] it was 100%. In series [6], the inhibition entry is “inactive”. Further, the IC50 in series [7] turned out to be 0.95 µM; in series [8], 0.78 µM. Moreover, the viability at 25 µM was 100% in series [3] and below 50% in series [4].
For `O=C1/C(=C/c2ccc(-c3ccc(F)cc3)cc2)CCC/C1=C\c1ccc(Cl)c(Cl)c1`, the figures for the inhibition at 25 µM in series [1] and in [2] were 59% and 76%, respectively. The viability at 25 µM in series [3] was determined as 94%; in series [4], 100%. The inhibition result in series [5] was “inactive”.
On the same counts, the results for `O=C1/C(=C/c2ccc(Br)cc2)CCC/C1=C\c1ccc(-c2ccc(F)cc2)cc1` are 53%, 66%, 98%, 92% and “inactive”.
With `CS(=O)(=O)Nc1ccc([N+](=O)[O-])cc1Oc1ccccc1` [NIMESULIDE], the viability at 5 µM in [9] and in series [10] was 100% each time. The figures for the inhibition at 5 µM in series [11] and in [12] were 89% and 66%, respectively. The IC50 in series [7] and in series [8] was below 0.078 µM in each case.
Consider `COc1cc(/C=C2\CCC/C(=C\c3ccc(C)cc3)C2=O)ccc1O`, for which the inhibition at 25 µM in [1] was 95%; in series [2], 85%; in series [5], 100%. Besides, the viability at 25 µM in series [3] was 100%; in series [4], below 50%.
For the compound `COc1cc(/C=C2\CCC/C(=C\c3ccc(Br)cc3)C2=O)ccc1O`, the inhibition at 25 µM in series [1] was 96%; in series [2], 87%; in [5], 100%. Further, the viability at 25 µM was 100% in series [3] and below 50% in series [4].
In [5], `COC(=O)[C@@H](N)CCCNC(=N)N[N+](=O)[O-]` [L-NAME] returned an inhibition at 25 µM of 53%.
For the compound `COc1cc(/C=C/C(=O)CC(=O)/C=C/c2ccc(O)c(OC)c2)ccc1O` [CURCUMIN], the IC50 came out at 5 µM in series [13], 52 µM in series [14], 1.88 µM in series [7] and 16 µM in [8]. For the same compound, the values for the inhibition at 25 µM in series [1], in series [2] and in series [5] were 78%, 94% and 85%, respectively. The inhibition result in series [6] was “inactive”. The viability at 25 µM in series [3] amounted to 95%; in series [4], 90%.
Take `Cc1ccc(/C=C2\CCC/C(=C\c3ccc(C)o3)C2=O)cc1`: the inhibition at 25 µM in series [1] was 92%; in series [2], 84%; in series [5], 99%. The inhibition entry in [6] was “inactive”. For the same compound, the IC50 in series [7] turned out to be 1.65 µM; in series [8] it was 4.86 µM. For the same compound, in series [7], the inhibition result was “Dose-dependent effect”. The viability at 25 µM in series [3] came to 98%; in [4] it was 83%.
For the compound `COc1cccc(/C=C2\CCC/C(=C\c3ccc(C)cc3)C2=O)c1OC`, the figures for the inhibition at 25 µM in series [1], in series [2] and in [5] were 83%, 83% and 95%, respectively. The inhibition result in series [6] was “inactive”. Moreover, the half-maximal inhibitory concentration (IC50) in series [7] was 3.44 µM; in series [8], 12 µM. Besides, the inhibition entry in [7] was “Dose-dependent effect”. The viability at 25 µM in series [3] and in series [4] was 100% in each case.
Consider `Cc1ccc(/C=C2\CCC/C(=C\c3ccc(Cl)c(Cl)c3)C2=O)cc1`, for which the inhibition at 25 µM in series [1] is 64%; in [2], 68%; in series [5], 71%. Besides, the viability at 25 µM came out at 100% in series [3] and 95% in series [4].
